Test results published in ChEMBL document CHEMBL3593207, “Imidazole clubbed 1,3,4-oxadiazole derivatives as potential antifungal agents” (2015).

Tests used:
Assay type in all cases: functional
[1] = tested on: Candida albicans; experiment: Antifungal activity against clinical isolates of Candida albicans 2367 by broth microdilution assay
Method in brief: (§1)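 CLSI M27-A3 broth microdilution. Compounds diluted to 1 mg/ml in 1% DMSO. Fluconazole (1 mg/ml) served as positive control, 1% DMSO as vehicle control, with media and culture controls. Triplicate at each concentration, repeated thrice. Inocula came from YPDA stocks subcultured in broth for 48 h at 37 °C.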

[2] = tested on: Candida tropicalis; experiment: Antifungal activity against clinical isolates of Candida tropicalis 2356 by broth microdilution assay; method in brief: as §1
[3] = tested on: Candida tropicalis; experiment: Antifungal activity against Candida tropicalis ATCC 750 by broth microdilution assay; method in brief: as §1
[4] = tested on: Candida tropicalis; experiment: Antifungal activity against clinical isolates of Candida tropicalis 2029 by broth microdilution assay; method in brief: as §1
[5] = tested on: Candida albicans; experiment: Antifungal activity against clinical isolates of Candida albicans 2779 by broth microdilution assay; method in brief: as §1
[6] = tested on: Candida albicans; experiment: Antifungal activity against Candida albicans ATCC 10261 by broth microdilution assay; method in brief: as §1
[7] = tested on: Candida albicans; experiment: Antifungal activity against clinical isolates of Candida albicans 2323 by broth microdilution assay; method in brief: as §1

MIC [1] | MIC [2] | MIC [3] | MIC [4] | MIC [5] | MIC [6] | MIC [7] | Structure (SMILES)
> 1000 µg/mL | > 1000 µg/mL | > 1000 µg/mL | > 1000 µg/mL | > 1000 µg/mL | > 1000 µg/mL | > 1000 µg/mL | CCc1ccnc(-c2nccn2Cc2nnc(-c3ccccc3N)o2)c1
> 1000 µg/mL | > 1000 µg/mL | > 1000 µg/mL | > 1000 µg/mL | > 1000 µg/mL | > 1000 µg/mL | > 1000 µg/mL | CCc1ccnc(-c2nccn2Cc2nnc(-c3ccccc3)o2)c1
> 1000 µg/mL | > 1000 µg/mL | > 1000 µg/mL | > 1000 µg/mL | > 1000 µg/mL | > 1000 µg/mL | > 1000 µg/mL | CCc1ccnc(-c2nccn2Cc2nnc(COc3ccc(Cl)cc3)o2)c1
> 1000 µg/mL | > 1000 µg/mL | > 1000 µg/mL | > 1000 µg/mL | > 1000 µg/mL | > 1000 µg/mL | > 1000 µg/mL | CCc1ccnc(-c2nccn2Cc2nnc(Cc3ccc(C(C)C)cc3)o2)c1
> 1000 µg/mL | > 1000 µg/mL | > 1000 µg/mL | > 1000 µg/mL | > 1000 µg/mL | > 1000 µg/mL | > 1000 µg/mL | CCc1ccnc(-c2nccn2Cc2nnc(-c3ccc(Cl)cc3Cl)o2)c1
